# Laboratory results reported in ChEMBL document CHEMBL1123041, “Synthesis of new bis(aminoethanethiol) (BAT) derivatives: possible ligands for 99mTc brain imaging agents” (J Med Chem, 1985).
# How the values were obtained:
# [1] = tested on: Rattus norvegicus; experiment: Biodistribution in Sprague-Dawley rat skin 2 minutes after intravenous administration, [99mTc]/[125I]IAP ratio); format: ADME, organism-based, Zone of skin; details: in vivo
# Procedure, shortened: (§1)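 99mTc complex and [125I]iodoantipyrine were co-injected iv into rats. Rats were killed by cardiectomy at 2 or 15 min, and organs were excised, weighed and gamma-counted in two channels with spillover correction. The ratio is 99mTc percent dose divided by 125I percent dose in the same organ, averaged over three rats. Radiochemical purity of the complexes was >95% by reversed-phase HPLC.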
# [2] = tested on: Rattus norvegicus; experiment: Biodistribution in Sprague-Dawley rat small intestine 15 minutes after intravenous administration, [99mTc]/[125I]IAP ratio); format: ADME, organism-based; details: in vivo, 0.25 h; procedure, shortened: as §1
# [3] = tested on: Rattus norvegicus; experiment: Biodistribution in Sprague-Dawley rat small intestine 2 minutes after intravenous administration, [99mTc]/[125I]IAP ratio); format: ADME, organism-based; details: in vivo; procedure, shortened: as §1
# [4] = tested on: Rattus norvegicus; experiment: Biodistribution in Sprague-Dawley rat spleen 15 minutes after intravenous administration, [99mTc]/[125I]IAP ratio); format: ADME, organism-based; details: in vivo, 0.25 h; procedure, shortened: as §1
# [5] = tested on: Rattus norvegicus; experiment: Biodistribution in Sprague-Dawley rat spleen 2 minutes after intravenous administration, [99mTc]/[125I]IAP ratio); format: ADME, organism-based; details: in vivo; procedure, shortened: as §1
# [6] = tested on: Rattus norvegicus; experiment: Biodistribution in Sprague-Dawley rat stomach 2 minutes after intravenous administration, [99mTc]/[125I]IAP ratio); format: ADME, organism-based; details: in vivo; procedure, shortened: as §1
# [7] = tested on: Rattus norvegicus; experiment: Biodistribution in Sprague-Dawley rat thyroid 2 minutes after intravenous administration, [99mTc]/[125I]IAP ratio); format: ADME, organism-based, Thyroid gland; details: in vivo; procedure, shortened: as §1
# [8] = tested on: Rattus norvegicus; experiment: Biodistribution in Sprague-Dawley rats heart 15 minutes after intravenous administration, [99mTc]/[125I]IAP ratio); format: ADME, organism-based; details: in vivo, 0.25 h; procedure, shortened: as §1
# [9] = tested on: Rattus norvegicus; experiment: Biodistribution in Sprague-Dawley rat blood 15 minutes after intravenous administration, [99mTc]/[125I]IAP ratio); format: ADME, organism-based; details: in vivo, 0.25 h; procedure, shortened: as §1
# [10] = tested on: Rattus norvegicus; experiment: Biodistribution in Sprague-Dawley rat brain 15 minutes after intravenous administration, [99mTc]/[125I]IAP ratio); format: ADME, organism-based; details: in vivo, 0.25 h; procedure, shortened: as §1
# [11] = tested on: Rattus norvegicus; experiment: Biodistribution in Sprague-Dawley rat brain 2 minutes after intravenous administration, [99mTc]/[125I]IAP ratio); format: ADME, organism-based; details: in vivo; procedure, shortened: as §1
# [12] = tested on: Rattus norvegicus; experiment: Biodistribution in Sprague-Dawley rat heart 2 minutes after intravenous administration, [99mTc]/[125I]IAP ratio); format: ADME, organism-based; details: in vivo; procedure, shortened: as §1
# [13] = tested on: Rattus norvegicus; experiment: Biodistribution in Sprague-Dawley rat stomach 15 minutes after intravenous administration, [99mTc]/[125I]IAP ratio); format: ADME, organism-based; details: in vivo, 0.25 h; procedure, shortened: as §1
# [14] = tested on: Rattus norvegicus; experiment: Biodistribution in Sprague-Dawley rat kidneys(2) 15 minutes after intravenous administration, [99mTc]/[125I]IAP ratio); format: ADME, organism-based, Kidney; details: in vivo, 0.25 h; procedure, shortened: as §1
# [15] = tested on: Rattus norvegicus; experiment: Biodistribution in Sprague-Dawley rat kidneys(2) 2 minutes after intravenous administration, [99mTc]/[125I]IAP ratio); format: ADME, organism-based, Kidney; details: in vivo; procedure, shortened: as §1
# [16] = tested on: Rattus norvegicus; experiment: Biodistribution in Sprague-Dawley rat liver 15 minutes after intravenous administration, [99mTc]/[125I]IAP ratio); format: ADME, organism-based; details: in vivo, 0.25 h; procedure, shortened: as §1
# [17] = tested on: Rattus norvegicus; experiment: Biodistribution in Sprague-Dawley rat liver 2 minutes after intravenous administration, [99mTc]/[125I]IAP ratio); format: ADME, organism-based; details: in vivo; procedure, shortened: as §1
# [18] = tested on: Rattus norvegicus; experiment: Biodistribution in Sprague-Dawley rat lungs(2) 15 minutes after intravenous administration, [99mTc]/[125I]IAP ratio); format: ADME, organism-based, Lung; details: in vivo, 0.25 h; procedure, shortened: as §1
# [19] = tested on: Rattus norvegicus; experiment: Biodistribution in Sprague-Dawley rat lungs(2) 2 minutes after intravenous administration, [99mTc]/[125I]IAP ratio); format: ADME, organism-based, Lung; details: in vivo; procedure, shortened: as §1
# [20] = tested on: Rattus norvegicus; experiment: Biodistribution in Sprague-Dawley rat muscle 15 minutes after intravenous administration, [99mTc]/[125I]IAP ratio); format: ADME, organism-based, Muscle tissue; details: in vivo, 0.25 h; procedure, shortened: as §1
# [21] = tested on: Rattus norvegicus; experiment: Biodistribution in Sprague-Dawley rat muscle 2 minutes after intravenous administration, [99mTc]/[125I]IAP ratio); format: ADME, organism-based, Muscle tissue; details: in vivo; procedure, shortened: as §1
# [22] = tested on: Rattus norvegicus; experiment: Biodistribution in Sprague-Dawley rat skin 15 minutes after intravenous administration, [99mTc]/[125I]IAP ratio); format: ADME, organism-based, Zone of skin; details: in vivo, 0.25 h; procedure, shortened: as §1
# [23] = Partition coefficient was determined atpH 7.0.; format: ADME; details: octanol/water, pH 7
# Procedure, shortened: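 99mTc-labelled BAT complex shaken with 3 g each of 1-octanol and 0.1 M phosphate buffer (pH 7.0), vortexed 3 min at room temperature, centrifuged 5 min. Two 0.5 g samples per layer counted in a well counter; PC = cpm/g octanol over cpm/g buffer. Octanol layer repartitioned until values were consistent; usually repeated three times.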
# [24] = organism: Homo sapiens; experiment: The human serum protein binding activity was determined; format: functional
# Procedure, shortened: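 Equilibrium dialysis: 0.4 mL pooled human serum against 0.4 mL 0.15 M phosphate buffer pH 7.4 containing 99mTc complex (~0.025 μCi), rotated 18 h at 37 °C. Both sides weighed and counted; percent free = buffer/serum radioactivity concentration ratio × 100. Membrane counted afterwards to check membrane binding.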
# [25] = tested on: Rattus norvegicus; experiment: Biodistribution in Sprague-Dawley rat blood 2 minutes after intravenous administration, [99mTc]/[125I]IAP ratio); format: ADME, organism-based; details: in vivo; procedure, shortened: as §1
# [26] = tested on: Rattus norvegicus; experiment: Biodistribution in Sprague-Dawley rat thyroid 15 minutes after intravenous administration, [99mTc]/[125I]IAP ratio); format: ADME, organism-based, Thyroid gland; details: in vivo, 0.25 h; procedure, shortened: as §1
smiles,measurement,setting,value
CC(C)(S)CNCC(CO)NCC(C)(C)S.Cl.Cl (stereo unspecified),Dose,[1],6.72%
same,Dose,[2],19.5%
same,Dose,[3],4.46%
same,Dose,[4],0.309%
same,Dose,[5],0.349%
same,Dose,[6],1.12%
same,Dose,[7],0.088%
same,Dose,[8],0.3%
same,Dose,[9],9.14%
same,Dose,[10],0.15%
same,Dose,[11],0.24%
same,Dose,[12],0.887%
same,Dose,[13],0.85%
same,Dose,[14],2.39%
same,Dose,[15],2.21%
same,Dose,[16],16.8%
same,Dose,[17],16.7%
same,Dose,[18],1.31%
same,Dose,[19],2.27%
same,Dose,[20],14.9%
same,Dose,[21],13.4%
same,Dose,[22],6.53%
same,Partition coefficient,[23],64.5
same,Free,[24],42.5%
same,Dose,[25],18.1%
same,Dose,[26],0.053%
